Measured values reported in ChEMBL document CHEMBL4689842, “EUbOPEN Chemogenomics Library wave 1” (2021).

Columns and labels:
Format in all cases: toxicity, cell-based
Fibroblast = assay: Incucyte cell viability with human fibroblast; conditions: 10 µM, compound concentration 10 uM; also: filed as whole numbers so only -1 and 0 and 1 occur
HEK-293T = assay: Incucyte cell viability with HEK293T; conditions: human, 10 µM, compound concentration 10 uM; also: filed as whole numbers so only -1 and 0 and 1 occur
U2OS [1] = assay: Multiplex assay against U2OS; conditions: human
Outline: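 Live cells were stained at seeding with Hoechst33342, BioTracker Green Microtubule Cytoskeleton Dye, MitoTracker Red and Annexin V Alexa Fluor 680. Following compound addition, they were imaged on a CQ1 microscope at 37°C and 5% CO2 and gated by CellPathfinder machine learning into Hoechst high-intensity objects or normal cells, with normal cells split into healthy, pyknosed or fragmented nuclei and pyknosed cells into mitotic or apoptotic. Tubulin, mitochondrial-mass and membrane-permeability phenotypes are per cents of healthy-nucleus cells.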

U2OS [2] = assay: Incucyte cell viability with U2OS; conditions: human, 10 µM, compound concentration 10 uM; also: filed as whole numbers so only -1 and 0 and 1 occur
[3] = 0 h, replicate number 1, timepoint 0 hours
[4] = 6 h, replicate number 1, timepoint 6 hours
[5] = 6 h, replicate number 2, timepoint 6 hours
[6] = 12 h, replicate number 1, timepoint 12 hours
[7] = 18 h, replicate number 1, timepoint 18 hours
[8] = 24 h, replicate number 1, timepoint 24 hours
[9] = 12 h, 1 µM, compound concentration 1 uM, replicate 1
[10] = 12 h, 1 µM, compound concentration 1 uM, replicate 2
[11] = 12 h, 10 µM, compound concentration 10 uM, replicate 1
[12] = 12 h, 10 µM, compound concentration 10 uM, replicate 2
[13] = 24 h, 1 µM, compound concentration 1 uM, replicate 1
[14] = 24 h, 1 µM, compound concentration 1 uM, replicate 2
[15] = 24 h, 10 µM, compound concentration 10 uM, replicate 1
[16] = 24 h, 10 µM, compound concentration 10 uM, replicate 2
[17] = 48 h, 1 µM, compound concentration 1 uM, replicate 1
[18] = 48 h, 1 µM, compound concentration 1 uM, replicate 2
[19] = 48 h, 10 µM, compound concentration 10 uM, replicate 1
[20] = 48 h, 10 µM, compound concentration 10 uM, replicate 2

SMILES: CC(C)c1cc(Nc2nc(N3CCC[C@H](N)C3)ncc2C(N)=O)cc(C(C)C)n1
- Growth Rate (Fibroblast; [3]): 0
- Growth Rate (Fibroblast; [4]): 1
- Growth Rate (Fibroblast; [5]): 0
- Growth Rate (Fibroblast; [6]): 1
- Growth Rate (Fibroblast; 12 h, replicate number 2, timepoint 12 hours): 0
- Growth Rate (Fibroblast; [7]): 0
- Growth Rate (Fibroblast; [8]): 0
- Growth Rate (HEK-293T; [4]): 0
- Growth Rate (HEK-293T; [6]): 0
- Growth Rate (HEK-293T; [7]): 0
- Growth Rate (HEK-293T; [8]): 0
- Population Apoptotic (%) (U2OS [1]; [9]): 51%
- Population Fragmented Nuclei (%) (U2OS [1]; [9]): 8%
- Population Healthy Nuclei (%) (U2OS [1]; [9]): 67%
- Population Hoechst High Intensity Objects (%) (U2OS [1]; [9]): 5%
- Population Membrane Permeable-Phenotype (%) (U2OS [1]; [9]): 22%
- Population Mitochondria Different-Phenotype (%) (U2OS [1]; [9]): 89%
- Population Mitotic Cells (%) (U2OS [1]; [9]): 48%
- Population Normal (%) (U2OS [1]; [9]): 94%
- Population Pyknosed Nuclei (%) (U2OS [1]; [9]): 23%
- Population Tubulin-Different-Phenotype (%) (U2OS [1]; [9]): 100%
- Total Cell Count (U2OS [1]; [9]): 201
- Population Apoptotic (%) (U2OS [1]; [10]): 44%
- Population Fragmented Nuclei (%) (U2OS [1]; [10]): 12%
- Population Healthy Nuclei (%) (U2OS [1]; [10]): 75%
- Population Hoechst High Intensity Objects (%) (U2OS [1]; [10]): 9%
- Population Membrane Permeable-Phenotype (%) (U2OS [1]; [10]): 16%
- Population Mitochondria Different-Phenotype (%) (U2OS [1]; [10]): 92%
- Population Mitotic Cells (%) (U2OS [1]; [10]): 55%
- Population Normal (%) (U2OS [1]; [10]): 90%
- Population Pyknosed Nuclei (%) (U2OS [1]; [10]): 12%
- Population Tubulin-Different-Phenotype (%) (U2OS [1]; [10]): 96%
- Total Cell Count (U2OS [1]; [10]): 82
- Population Apoptotic (%) (U2OS [1]; [11]): 64%
- Population Fragmented Nuclei (%) (U2OS [1]; [11]): 23%
- Population Healthy Nuclei (%) (U2OS [1]; [11]): 39%
- Population Hoechst High Intensity Objects (%) (U2OS [1]; [11]): 4%
- Population Membrane Permeable-Phenotype (%) (U2OS [1]; [11]): 88%
- Population Mitochondria Different-Phenotype (%) (U2OS [1]; [11]): 98%
- Population Mitotic Cells (%) (U2OS [1]; [11]): 35%
- Population Normal (%) (U2OS [1]; [11]): 95%
- Population Pyknosed Nuclei (%) (U2OS [1]; [11]): 37%
- Total Cell Count (U2OS [1]; [11]): 161
- Population Apoptotic (%) (U2OS [1]; [12]): 65%
- Population Fragmented Nuclei (%) (U2OS [1]; [12]): 19%
- Population Healthy Nuclei (%) (U2OS [1]; [12]): 31%
- Population Hoechst High Intensity Objects (%) (U2OS [1]; [12]): 14%
- Population Membrane Permeable-Phenotype (%) (U2OS [1]; [12]): 100%
- Population Mitochondria Different-Phenotype (%) (U2OS [1]; [12]): 93%
- Population Mitotic Cells (%) (U2OS [1]; [12]): 34%
- Population Normal (%) (U2OS [1]; [12]): 85%
- Population Pyknosed Nuclei (%) (U2OS [1]; [12]): 48%
- Population Tubulin-Different-Phenotype (%) (U2OS [1]; [12]): 100%
- Total Cell Count (U2OS [1]; [12]): 55
- Population Apoptotic (%) (U2OS [1]; [13]): 57%
- Population Fragmented Nuclei (%) (U2OS [1]; [13]): 9%
- Population Healthy Nuclei (%) (U2OS [1]; [13]): 61%
- Population Hoechst High Intensity Objects (%) (U2OS [1]; [13]): 6%
- Population Membrane Permeable-Phenotype (%) (U2OS [1]; [13]): 22%
- Population Mitochondria Different-Phenotype (%) (U2OS [1]; [13]): 90%
- Population Mitotic Cells (%) (U2OS [1]; [13]): 42%
- Population Normal (%) (U2OS [1]; [13]): 93%
- Population Pyknosed Nuclei (%) (U2OS [1]; [13]): 29%
- Population Tubulin-Different-Phenotype (%) (U2OS [1]; [13]): 98%
- Total Cell Count (U2OS [1]; [13]): 206
- Population Apoptotic (%) (U2OS [1]; [14]): 26%
- Population Fragmented Nuclei (%) (U2OS [1]; [14]): 10%
- Population Healthy Nuclei (%) (U2OS [1]; [14]): 68%
- Population Hoechst High Intensity Objects (%) (U2OS [1]; [14]): 5%
- Population Membrane Permeable-Phenotype (%) (U2OS [1]; [14]): 30%
- Population Mitochondria Different-Phenotype (%) (U2OS [1]; [14]): 96%
- Population Mitotic Cells (%) (U2OS [1]; [14]): 73%
- Population Normal (%) (U2OS [1]; [14]): 94%
- Population Pyknosed Nuclei (%) (U2OS [1]; [14]): 20%
- Population Tubulin-Different-Phenotype (%) (U2OS [1]; [14]): 94%
- Total Cell Count (U2OS [1]; [14]): 77
- Population Apoptotic (%) (U2OS [1]; [15]): 74%
- Population Fragmented Nuclei (%) (U2OS [1]; [15]): 32%
- Population Hoechst High Intensity Objects (%) (U2OS [1]; [15]): 9%
- Population Membrane Permeable-Phenotype (%) (U2OS [1]; [15]): 97%
- Population Mitochondria Different-Phenotype (%) (U2OS [1]; [15]): 100%
- Population Mitotic Cells (%) (U2OS [1]; [15]): 25%
- Population Normal (%) (U2OS [1]; [15]): 90%
- Population Pyknosed Nuclei (%) (U2OS [1]; [15]): 44%
- Population Tubulin-Different-Phenotype (%) (U2OS [1]; [15]): 97%
- Total Cell Count (U2OS [1]; [15]): 167
- Population Apoptotic (%) (U2OS [1]; [16]): 84%
- Population Fragmented Nuclei (%) (U2OS [1]; [16]): 23%
- Population Healthy Nuclei (%) (U2OS [1]; [16]): 23%
- Population Hoechst High Intensity Objects (%) (U2OS [1]; [16]): 17%
- Population Membrane Permeable-Phenotype (%) (U2OS [1]; [16]): 100%
- Population Mitochondria Different-Phenotype (%) (U2OS [1]; [16]): 90%
- Population Mitotic Cells (%) (U2OS [1]; [16]): 16%
- Population Normal (%) (U2OS [1]; [16]): 82%
- Population Pyknosed Nuclei (%) (U2OS [1]; [16]): 53%
- Population Tubulin-Different-Phenotype (%) (U2OS [1]; [16]): 100%
- Total Cell Count (U2OS [1]; [16]): 57
- Population Apoptotic (%) (U2OS [1]; [17]): 54%
- Population Fragmented Nuclei (%) (U2OS [1]; [17]): 17%
- Population Healthy Nuclei (%) (U2OS [1]; [17]): 45%
- Population Hoechst High Intensity Objects (%) (U2OS [1]; [17]): 7%
- Population Membrane Permeable-Phenotype (%) (U2OS [1]; [17]): 26%
- Population Mitochondria Different-Phenotype (%) (U2OS [1]; [17]): 83%
- Population Mitotic Cells (%) (U2OS [1]; [17]): 45%
- Population Normal (%) (U2OS [1]; [17]): 92%
- Population Pyknosed Nuclei (%) (U2OS [1]; [17]): 37%
- Population Tubulin-Different-Phenotype (%) (U2OS [1]; [17]): 94%
- Total Cell Count (U2OS [1]; [17]): 249
- Population Apoptotic (%) (U2OS [1]; [18]): 52%
- Population Fragmented Nuclei (%) (U2OS [1]; [18]): 14%
- Population Healthy Nuclei (%) (U2OS [1]; [18]): 60%
- Population Hoechst High Intensity Objects (%) (U2OS [1]; [18]): 3%
- Population Membrane Permeable-Phenotype (%) (U2OS [1]; [18]): 46%
- Population Mitochondria Different-Phenotype (%) (U2OS [1]; [18]): 88%
- Population Mitotic Cells (%) (U2OS [1]; [18]): 47%
- Population Normal (%) (U2OS [1]; [18]): 96%
- Population Pyknosed Nuclei (%) (U2OS [1]; [18]): 25%
- Population Tubulin-Different-Phenotype (%) (U2OS [1]; [18]): 96%
- Total Cell Count (U2OS [1]; [18]): 86
- Population Apoptotic (%) (U2OS [1]; [19]): 89%
- Population Fragmented Nuclei (%) (U2OS [1]; [19]): 36%
- Population Healthy Nuclei (%) (U2OS [1]; [19]): 5%
- Population Hoechst High Intensity Objects (%) (U2OS [1]; [19]): 15%
- Population Membrane Permeable-Phenotype (%) (U2OS [1]; [19]): 100%
- Population Mitochondria Different-Phenotype (%) (U2OS [1]; [19]): 100%
- Population Mitotic Cells (%) (U2OS [1]; [19]): 10%
- Population Normal (%) (U2OS [1]; [19]): 84%
- Population Pyknosed Nuclei (%) (U2OS [1]; [19]): 58%
- Population Tubulin-Different-Phenotype (%) (U2OS [1]; [19]): 100%
- Total Cell Count (U2OS [1]; [19]): 155
- Population Apoptotic (%) (U2OS [1]; [20]): 95%
- Population Fragmented Nuclei (%) (U2OS [1]; [20]): 34%
- Population Healthy Nuclei (%) (U2OS [1]; [20]): 9%
- Population Hoechst High Intensity Objects (%) (U2OS [1]; [20]): 26%
- Population Mitotic Cells (%) (U2OS [1]; [20]): 4%
- Population Normal (%) (U2OS [1]; [20]): 73%
- Population Pyknosed Nuclei (%) (U2OS [1]; [20]): 56%
- Total Cell Count (U2OS [1]; [20]): 56
- Growth Rate (U2OS [2]; [3]): 1
- Growth Rate (U2OS [2]; 0 h, replicate number 2, timepoint 0 hours): 0
- Growth Rate (U2OS [2]; [4]): 0
- Growth Rate (U2OS [2]; [5]): 1
- Growth Rate (U2OS [2]; [6]): 0
- Growth Rate (U2OS [2]; [7]): 0
- Growth Rate (U2OS [2]; [8]): 0
